Results: ChEMBL document CHEMBL4196066, “Design and synthesis of furyl/thineyl pyrroloquinolones based on natural alkaloid perlolyrine, lead to the discovery of potent and selective PDE5 inhibitors” (Eur J Med Chem, 2018)

Legend:
[1] = test system: Oryctolagus cuniculus; experiment: Vasorelaxant activity in iv dosed New Zealand rabbit assessed as induction of ICP change in response to electrically pelvic nerve stimulation administered as bolus dose; type: functional
[2] = target: T1, cGMP-specific 3',5'-cyclic phosphodiesterase (Homo sapiens, UniProt O76074); experiment: Inhibition of N-terminal GST-tagged full length recombinant human PDE5A1 catalytic domain expressed in Baculovirus infected Sf9 insect cells using FAM-cGMP as substrate after 1 hr by fluorescence polarization assay
[3] = species: Homo sapiens; experiment: Selectivity ratio of IC50 for N-terminal GST-tagged full length recombinant human PDE1A to IC50 for N-terminal GST-tagged full length recombinant human PDE5A1 catalytic domain
[4] = species: Homo sapiens; experiment: Selectivity ratio of IC50 for N-terminal FLAG-tagged human PDE2A1 (2 to 941 residues) to IC50 for N-terminal GST-tagged full length recombinant human PDE5A1 catalytic domain
[5] = species: Homo sapiens; experiment: Selectivity ratio of IC50 for N-terminal GST-tagged recombinant human PDE3B (592 end residues) to IC50 for N-terminal GST-tagged full length recombinant human PDE5A1 catalytic domain
[6] = species: Homo sapiens; experiment: Selectivity ratio of IC50 for N-terminal GST-tagged full length recombinant human PDE4A1A to IC50 for N-terminal GST-tagged full length recombinant human PDE5A1 catalytic domain
[7] = species: Homo sapiens; experiment: Selectivity ratio of IC50 for N-terminal GST-tagged full length recombinant human PDE6C to IC50 for N-terminal GST-tagged full length recombinant human PDE5A1 catalytic domain
[8] = target: Cone cGMP-specific 3',5'-cyclic phosphodiesterase subunit alpha' (Homo sapiens, UniProt P51160); experiment: Inhibition of N-terminal GST-tagged full length recombinant human PDE6C expressed in Baculovirus infected Sf9 insect cells using […] as substrate after 1 hr by fluorescence polarization assay
[9] = target: Dual specificity calcium/calmodulin-dependent 3',5'-cyclic nucleotide phosphodiesterase 1A (Homo sapiens) (UniProt P54750); experiment: Inhibition of N-terminal GST-tagged full length recombinant human PDE1A expressed in Baculovirus infected Sf9 insect cells at 25 uM using FAM-cAMP as substrate after 1 hr by fluorescence polarization assay relative to control
[10] = target: cGMP-dependent 3',5'-cyclic phosphodiesterase (Homo sapiens) (UniProt O00408); experiment: Inhibition of N-terminal FLAG-tagged human PDE2A1 (2 to 941 residues) expressed in Baculovirus infected Sf9 insect cells at 25 uM using FAM-cAMP as substrate after 1 hr by fluorescence polarization assay relative to control
[11] = target: cGMP-inhibited 3',5'-cyclic phosphodiesterase 3B (Homo sapiens) (UniProt Q13370); experiment: Inhibition of N-terminal GST-tagged recombinant human PDE3B (592 end residues) expressed in Baculovirus infected Sf9 insect cells at 25 uM using FAM-cAMP as substrate after 1 hr by fluorescence polarization assay relative to control
[12] = target: 3',5'-cyclic-AMP phosphodiesterase 4A (Homo sapiens) (UniProt P27815); experiment: Inhibition of N-terminal GST-tagged full length recombinant human PDE4A1A expressed in Baculovirus infected Sf9 insect cells at 6 uM using FAM-cAMP as substrate after 1 hr by fluorescence polarization assay relative to control
[13] = test system: Thoracic aorta; experiment: Vasorelaxant activity in norepinephrine-pretreated New Zealand rabbit thoracic aorta assessed as increase in aortic relaxation at 10 uM measured after 15 mins relative to control; type: functional, Oryctolagus cuniculus; design: scale not given: the % may be the effect or the level left
Method in brief: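 Thoracic aortic rings from New Zealand white rabbits were held in Krebs buffer at 2 g resting tension (0%) and equilibrated 2 h. Rings were contracted to maximum with 1 µM norepinephrine (100%). Compounds were added cumulatively at 15 min intervals, with tension recorded 15 min after each dose. Relaxation % = (max − recorded)/(max − 2 g) × 100; n = 1–2 rings.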

[14] = target: Dual specificity calcium/calmodulin-dependent 3',5'-cyclic nucleotide phosphodiesterase 1A (Homo sapiens) (UniProt P54750); experiment: Inhibition of N-terminal GST-tagged full length recombinant human PDE1A expressed in Baculovirus infected Sf9 insect cells at 250 uM using FAM-cAMP as substrate after 1 hr by fluorescence polarization assay relative to control
[15] = target: cGMP-dependent 3',5'-cyclic phosphodiesterase (Homo sapiens) (UniProt O00408); experiment: Inhibition of N-terminal FLAG-tagged human PDE2A1 (2 to 941 residues) expressed in Baculovirus infected Sf9 insect cells at 40 uM using FAM-cAMP as substrate after 1 hr by fluorescence polarization assay relative to control
[16] = target: cGMP-inhibited 3',5'-cyclic phosphodiesterase 3B (Homo sapiens) (UniProt Q13370); experiment: Inhibition of N-terminal GST-tagged recombinant human PDE3B (592 end residues) expressed in Baculovirus infected Sf9 insect cells at 250 uM using FAM-cAMP as substrate after 1 hr by fluorescence polarization assay relative to control
[17] = target: 3',5'-cyclic-AMP phosphodiesterase 4A (Homo sapiens) (UniProt P27815); experiment: Inhibition of N-terminal GST-tagged full length recombinant human PDE4A1A expressed in Baculovirus infected Sf9 insect cells at 50 uM using FAM-cAMP as substrate after 1 hr by fluorescence polarization assay relative to control
[18] = target: T1, cGMP-specific 3',5'-cyclic phosphodiesterase; experiment: Inhibition of PDE5 (unknown origin)
[19] = target: Dual specificity calcium/calmodulin-dependent 3',5'-cyclic nucleotide phosphodiesterase 1A (Homo sapiens) (UniProt P54750); experiment: Inhibition of N-terminal GST-tagged full length recombinant human PDE1A expressed in Baculovirus infected Sf9 insect cells at 30 uM using FAM-cAMP as substrate after 1 hr by fluorescence polarization assay relative to control
[20] = target: cGMP-dependent 3',5'-cyclic phosphodiesterase (Homo sapiens) (UniProt O00408); experiment: Inhibition of N-terminal FLAG-tagged human PDE2A1 (2 to 941 residues) expressed in Baculovirus infected Sf9 insect cells at 30 uM using FAM-cAMP as substrate after 1 hr by fluorescence polarization assay relative to control
[21] = target: cGMP-inhibited 3',5'-cyclic phosphodiesterase 3B (Homo sapiens) (UniProt Q13370); experiment: Inhibition of N-terminal GST-tagged recombinant human PDE3B (592 end residues) expressed in Baculovirus infected Sf9 insect cells at 30 uM using FAM-cAMP as substrate after 1 hr by fluorescence polarization assay relative to control
[22] = target: 3',5'-cyclic-AMP phosphodiesterase 4A (Homo sapiens) (UniProt P27815); experiment: Inhibition of N-terminal GST-tagged full length recombinant human PDE4A1A expressed in Baculovirus infected Sf9 insect cells at 8 uM using FAM-cAMP as substrate after 1 hr by fluorescence polarization assay relative to control

Dual specificity calcium/calmodulin-dependent 3',5'-cyclic nucleotide phosphodiesterase 1A (Homo sapiens), sequence (P54750 whole entry, the tested form may be a part): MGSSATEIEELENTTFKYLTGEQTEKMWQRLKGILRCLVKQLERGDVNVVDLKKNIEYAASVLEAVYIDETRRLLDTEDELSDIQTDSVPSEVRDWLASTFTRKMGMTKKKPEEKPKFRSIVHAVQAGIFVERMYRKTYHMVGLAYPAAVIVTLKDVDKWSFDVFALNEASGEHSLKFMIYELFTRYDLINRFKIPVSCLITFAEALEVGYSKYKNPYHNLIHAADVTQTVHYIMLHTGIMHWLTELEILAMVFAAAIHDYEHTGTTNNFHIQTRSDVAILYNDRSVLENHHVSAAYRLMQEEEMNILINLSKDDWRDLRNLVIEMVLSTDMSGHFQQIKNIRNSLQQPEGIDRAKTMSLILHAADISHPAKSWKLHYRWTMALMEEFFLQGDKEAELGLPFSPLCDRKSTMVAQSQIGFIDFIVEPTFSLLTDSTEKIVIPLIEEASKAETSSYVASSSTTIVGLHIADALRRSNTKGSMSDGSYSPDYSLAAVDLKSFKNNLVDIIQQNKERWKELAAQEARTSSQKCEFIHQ
3',5'-cyclic-AMP phosphodiesterase 4A (Homo sapiens), sequence (P27815 whole entry): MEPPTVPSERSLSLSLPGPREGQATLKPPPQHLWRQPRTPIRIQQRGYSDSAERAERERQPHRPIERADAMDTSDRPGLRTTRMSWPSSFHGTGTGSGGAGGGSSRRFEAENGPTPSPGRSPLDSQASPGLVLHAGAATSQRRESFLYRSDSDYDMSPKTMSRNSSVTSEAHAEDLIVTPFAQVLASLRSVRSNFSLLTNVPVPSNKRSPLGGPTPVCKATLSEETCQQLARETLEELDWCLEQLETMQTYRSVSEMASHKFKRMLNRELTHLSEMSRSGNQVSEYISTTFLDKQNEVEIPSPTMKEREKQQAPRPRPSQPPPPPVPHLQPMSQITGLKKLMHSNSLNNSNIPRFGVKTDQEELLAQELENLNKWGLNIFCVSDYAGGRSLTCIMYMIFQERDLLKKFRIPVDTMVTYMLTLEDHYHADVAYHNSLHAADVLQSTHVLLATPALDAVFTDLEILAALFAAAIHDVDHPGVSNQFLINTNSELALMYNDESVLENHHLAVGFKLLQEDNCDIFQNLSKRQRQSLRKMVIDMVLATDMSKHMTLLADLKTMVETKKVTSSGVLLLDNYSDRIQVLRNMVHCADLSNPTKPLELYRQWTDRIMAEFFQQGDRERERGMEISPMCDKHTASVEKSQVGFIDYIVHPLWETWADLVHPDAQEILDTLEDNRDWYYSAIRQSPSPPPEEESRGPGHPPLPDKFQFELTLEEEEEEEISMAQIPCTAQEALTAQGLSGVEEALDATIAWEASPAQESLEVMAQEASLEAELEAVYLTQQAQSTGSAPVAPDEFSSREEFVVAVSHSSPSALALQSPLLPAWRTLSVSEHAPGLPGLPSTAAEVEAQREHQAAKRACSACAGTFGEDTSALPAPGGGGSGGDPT
cGMP-inhibited 3',5'-cyclic phosphodiesterase 3B (Homo sapiens), sequence (Q13370 whole entry, looked up): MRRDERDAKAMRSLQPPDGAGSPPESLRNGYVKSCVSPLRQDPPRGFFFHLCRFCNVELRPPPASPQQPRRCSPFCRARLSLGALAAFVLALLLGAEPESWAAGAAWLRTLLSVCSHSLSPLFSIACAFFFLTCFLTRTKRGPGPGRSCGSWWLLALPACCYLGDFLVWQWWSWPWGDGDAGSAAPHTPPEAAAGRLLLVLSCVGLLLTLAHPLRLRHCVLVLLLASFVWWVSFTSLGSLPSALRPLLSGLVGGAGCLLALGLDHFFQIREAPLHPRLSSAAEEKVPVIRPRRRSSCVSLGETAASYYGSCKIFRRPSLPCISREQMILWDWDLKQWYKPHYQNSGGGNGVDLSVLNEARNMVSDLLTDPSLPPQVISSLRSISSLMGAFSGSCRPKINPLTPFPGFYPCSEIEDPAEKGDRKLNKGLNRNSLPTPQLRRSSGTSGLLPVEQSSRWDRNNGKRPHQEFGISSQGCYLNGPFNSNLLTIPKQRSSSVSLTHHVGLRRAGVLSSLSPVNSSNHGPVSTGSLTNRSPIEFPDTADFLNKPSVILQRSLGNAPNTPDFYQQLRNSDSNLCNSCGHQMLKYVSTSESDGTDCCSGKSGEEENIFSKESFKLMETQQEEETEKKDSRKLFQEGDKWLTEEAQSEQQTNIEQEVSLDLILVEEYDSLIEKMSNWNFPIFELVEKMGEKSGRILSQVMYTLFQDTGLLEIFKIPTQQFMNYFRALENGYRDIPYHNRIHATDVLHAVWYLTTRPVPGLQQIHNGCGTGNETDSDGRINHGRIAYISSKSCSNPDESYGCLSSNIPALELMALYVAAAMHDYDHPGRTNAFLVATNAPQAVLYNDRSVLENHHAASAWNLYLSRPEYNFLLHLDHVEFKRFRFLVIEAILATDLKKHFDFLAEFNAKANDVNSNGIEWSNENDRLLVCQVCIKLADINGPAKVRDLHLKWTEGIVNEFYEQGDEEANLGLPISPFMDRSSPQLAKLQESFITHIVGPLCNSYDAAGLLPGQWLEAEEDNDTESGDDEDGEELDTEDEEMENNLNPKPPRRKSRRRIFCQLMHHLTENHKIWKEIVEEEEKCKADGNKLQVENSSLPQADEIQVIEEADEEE
cGMP-dependent 3',5'-cyclic phosphodiesterase (Homo sapiens), sequence (O00408 whole entry, the tested form may be a part): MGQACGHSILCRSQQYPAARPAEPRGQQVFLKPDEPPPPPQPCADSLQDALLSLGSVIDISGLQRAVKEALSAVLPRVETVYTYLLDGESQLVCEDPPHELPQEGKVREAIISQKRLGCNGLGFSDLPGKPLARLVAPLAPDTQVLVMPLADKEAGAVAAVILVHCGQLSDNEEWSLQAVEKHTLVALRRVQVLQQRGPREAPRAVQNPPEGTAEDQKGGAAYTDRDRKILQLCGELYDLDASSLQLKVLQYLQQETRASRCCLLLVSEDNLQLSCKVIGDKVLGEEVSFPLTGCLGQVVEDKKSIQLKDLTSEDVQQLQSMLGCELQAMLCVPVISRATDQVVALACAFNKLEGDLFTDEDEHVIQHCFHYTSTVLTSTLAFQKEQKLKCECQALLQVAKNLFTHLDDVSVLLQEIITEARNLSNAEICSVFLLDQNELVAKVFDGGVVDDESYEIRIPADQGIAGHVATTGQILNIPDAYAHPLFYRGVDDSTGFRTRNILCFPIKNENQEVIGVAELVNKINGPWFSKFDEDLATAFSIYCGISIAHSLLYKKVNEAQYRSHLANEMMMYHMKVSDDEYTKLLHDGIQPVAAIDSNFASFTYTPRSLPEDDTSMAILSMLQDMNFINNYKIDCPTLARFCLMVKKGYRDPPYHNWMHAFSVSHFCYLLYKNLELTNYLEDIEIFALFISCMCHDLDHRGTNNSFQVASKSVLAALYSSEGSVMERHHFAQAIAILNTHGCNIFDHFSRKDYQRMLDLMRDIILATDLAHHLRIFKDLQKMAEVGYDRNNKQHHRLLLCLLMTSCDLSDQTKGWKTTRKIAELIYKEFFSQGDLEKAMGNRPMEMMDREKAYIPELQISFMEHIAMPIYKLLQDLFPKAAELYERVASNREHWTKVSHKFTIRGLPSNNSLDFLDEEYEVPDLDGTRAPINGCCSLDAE
Cone cGMP-specific 3',5'-cyclic phosphodiesterase subunit alpha', sequence (P51160 whole entry): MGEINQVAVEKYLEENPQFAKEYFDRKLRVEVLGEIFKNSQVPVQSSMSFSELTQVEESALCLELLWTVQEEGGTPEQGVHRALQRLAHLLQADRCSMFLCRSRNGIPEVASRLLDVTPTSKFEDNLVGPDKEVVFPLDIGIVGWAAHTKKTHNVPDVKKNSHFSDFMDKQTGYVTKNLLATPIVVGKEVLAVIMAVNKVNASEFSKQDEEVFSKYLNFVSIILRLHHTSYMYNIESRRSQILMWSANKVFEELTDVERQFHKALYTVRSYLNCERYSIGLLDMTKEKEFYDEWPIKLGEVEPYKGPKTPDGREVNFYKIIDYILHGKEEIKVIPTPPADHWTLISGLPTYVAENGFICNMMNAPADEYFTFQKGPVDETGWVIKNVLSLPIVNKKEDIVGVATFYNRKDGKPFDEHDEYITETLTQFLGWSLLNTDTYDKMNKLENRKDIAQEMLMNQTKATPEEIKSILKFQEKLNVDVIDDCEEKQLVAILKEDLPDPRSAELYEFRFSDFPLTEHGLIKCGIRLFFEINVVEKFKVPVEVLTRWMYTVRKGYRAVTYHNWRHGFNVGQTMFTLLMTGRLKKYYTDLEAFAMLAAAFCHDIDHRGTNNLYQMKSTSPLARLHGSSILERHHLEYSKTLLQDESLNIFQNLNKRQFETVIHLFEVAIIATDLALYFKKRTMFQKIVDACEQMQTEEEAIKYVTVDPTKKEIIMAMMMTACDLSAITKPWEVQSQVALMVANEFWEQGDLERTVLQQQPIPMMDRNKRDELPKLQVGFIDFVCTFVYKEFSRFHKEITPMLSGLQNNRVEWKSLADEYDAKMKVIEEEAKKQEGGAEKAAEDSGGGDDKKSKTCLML

| SMILES | IC50 [2] [nM] | Ratio IC50 [3] | Ratio IC50 [4] | Ratio IC50 [5] | Ratio IC50 [6] | Ratio IC50 [7] | IC50 [8] [nM] | further results |
| --- | --- | --- | --- | --- | --- | --- | --- | --- |
| CCCc1nn(C)c2c(=O)[nH]c(-c3cc(S(=O)(=O)N4CCN(C)CC4)ccc3OCC)nc12 |  |  |  |  |  |  |  | ED50 [1]: 0.0143 mg/kg |
| CCc1ccc(C2c3[nH]c4ccccc4c(=O)c3CN2c2ncccn2)s1 (stereo not given) | 2.5 | > 10000 | > 10000 | > 10000 | > 2500 | 1.5 | 3.7 | inhibition [9]: 3.5%; inhibition [10]: 37%; inhibition [11]: 2.5%; inhibition [12]: 8% |
| CCc1ccc([C@H]2c3[nH]c4ccccc4c(=O)c3CN2c2ncc(-c3ccccn3)cn2)s1 | 26.9 | > 10000 | > 1500 | > 10000 | > 2500 | 1.3 | 34.1 | Activity [13]: 30%; inhibition [14]: 8%; inhibition [15]: 32%; inhibition [16]: 2%; inhibition [17]: 1% |
| OCc1ccc(-c2nccc3c2[nH]c2ccccc23)o1 [PERLOLYRIN] |  |  |  |  |  |  |  | IC50 [18]: 9300 nM |
| CCc1ccc(C2c3[nH]c4ccccc4c(=O)c3CN2c2ncc(-c3ccncc3)cn2)s1 (stereo not given) | 0.6 |  |  |  |  |  |  |  |
| CCc1ccc(C2c3[nH]c4ccccc4c(=O)c3CN2c2ncccn2)o1 (stereo not given) | 3.14 | > 10000 | > 10000 | > 10000 | > 2500 | 2 | 6.2 | inhibition [19]: 3.5%; inhibition [20]: 33%; inhibition [21]: 3.5%; inhibition [22]: 11% |
| CCc1ccc(C2c3[nH]c4ccccc4c(=O)c3CN2c2ncc(-c3ccc(OC)cc3)cn2)s1 (stereo not given) | 6.45 |  |  |  |  |  |  |  |
| OCc1ccoc1-c1nccc2c1[nH]c1ccccc12 |  |  |  |  |  |  |  | IC50 [18]: 4900 nM |
| CCc1ccc(C2c3[nH]c4ccccc4c(=O)c3CN2c2ncc(-c3cccnc3F)cn2)s1 (stereo not given) | 0.82 |  |  |  |  |  |  |  |
